This note sets out measurements from ChEMBL document CHEMBL3808288, “Identification and in Vivo Evaluation of Liver X Receptor β-Selective Agonists for the Potential Treatment of Alzheimer's Disease” (J Med Chem, 2016).

In brackets after ≈: the same amount, converted by molar mass. Activity calls are given as the source filed them. The rule behind the calls is not given here.

The target of data set [1] is T1, Oxysterols receptor LXR-alpha (Homo sapiens, UniProt Q13133).
T1 sequence (Q13133 whole entry): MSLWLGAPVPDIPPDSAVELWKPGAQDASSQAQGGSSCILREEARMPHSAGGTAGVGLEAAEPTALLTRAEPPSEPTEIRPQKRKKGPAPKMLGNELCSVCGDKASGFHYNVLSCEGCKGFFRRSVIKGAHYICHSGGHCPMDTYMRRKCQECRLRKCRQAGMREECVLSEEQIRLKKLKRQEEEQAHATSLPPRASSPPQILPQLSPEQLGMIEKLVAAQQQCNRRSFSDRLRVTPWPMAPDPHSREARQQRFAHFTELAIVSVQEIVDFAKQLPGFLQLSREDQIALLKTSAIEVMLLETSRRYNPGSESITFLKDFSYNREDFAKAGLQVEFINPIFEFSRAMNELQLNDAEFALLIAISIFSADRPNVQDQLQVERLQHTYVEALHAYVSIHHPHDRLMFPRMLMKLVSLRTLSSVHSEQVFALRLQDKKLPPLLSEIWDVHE
Description: Agonist activity at GST-tagged LXRalpha-LBD (unknown origin) by LanthaScreen TR-FRET liver X receptor coactivator assay. In outline:
(§1)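 Cofactor recruitment assay using the ligand binding domains of LXRβ or LXRα. The read-out was EC50 and Emax, with Emax relative to a full agonist control.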

Data set [2] has as its target T2, Oxysterols receptor LXR-beta (Homo sapiens) (UniProt P55055).
T2 sequence (whole entry): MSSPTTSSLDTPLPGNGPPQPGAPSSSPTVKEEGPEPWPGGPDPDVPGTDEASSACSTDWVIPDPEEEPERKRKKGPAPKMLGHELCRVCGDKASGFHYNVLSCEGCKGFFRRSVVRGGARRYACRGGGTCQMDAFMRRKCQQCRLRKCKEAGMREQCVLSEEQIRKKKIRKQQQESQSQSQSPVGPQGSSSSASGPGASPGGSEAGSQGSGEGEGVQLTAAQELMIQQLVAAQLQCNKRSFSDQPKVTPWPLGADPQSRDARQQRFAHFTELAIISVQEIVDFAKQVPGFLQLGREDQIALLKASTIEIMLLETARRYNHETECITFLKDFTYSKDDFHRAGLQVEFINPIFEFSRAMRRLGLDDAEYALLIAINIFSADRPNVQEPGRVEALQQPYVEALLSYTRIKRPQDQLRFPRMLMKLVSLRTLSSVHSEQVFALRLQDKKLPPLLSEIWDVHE
Description: Agonist activity at GST-tagged LXRbeta-LBD (unknown origin) by LanthaScreen TR-FRET liver X receptor coactivator assay relative to T1317. In outline:
as §1

Data set [3] deals with T3, Oxysterols receptor LXR-beta (Homo sapiens, UniProt P55055).
T3 sequence (P55055 whole entry): T2 sequence (whole entry)
Description: Agonist activity at GST-tagged LXRbeta-LBD (unknown origin) by LanthaScreen TR-FRET liver X receptor coactivator assay. In outline: as §1

The target of data set [4] is T1, Oxysterols receptor LXR-alpha. Description: (§2) Agonist activity at LXRalpha (unknown origin) expressed in human HepG2 cells co-expressing ABCA1 promoter measured after 48 hrs by cell-based transactivation assay.
Data set [5] has as its target T4, Oxysterols receptor LXR-alpha (Homo sapiens) (UniProt Q13133).
T4 sequence (whole entry): T1 sequence (Q13133 whole entry)
Described as §2.

The target of data set [6] is T4, Oxysterols receptor LXR-alpha (Homo sapiens). Nature of the data set: Agonist activity at GST-tagged LXRalpha-LBD (unknown origin) by LanthaScreen TR-FRET liver X receptor coactivator assay T1317. In outline:
as §1

Data set [7] concerns the target T2, Oxysterols receptor LXR-beta (Homo sapiens). Description: (§3) Agonist activity at LXRbeta (unknown origin) expressed in human H4 cells co-expressing ABCA1 promoter measured after 48 hrs by cell-based transactivation assay.
The target in data set [8] is T3, Oxysterols receptor LXR-beta. Described as §3.
The nature of data set [9]: Solubility of the compound at pH 2. The format is physicochemical. The following applies: buffer.
The subject of data set [10] is P-gp. Nature of the data set: Efflux ratio in MDCK cells expressing human P-gp assessed as ratio of permeability across basolateral to apical side over apical to basolateral side. In kind it is ADME, cell-based, Canis lupus familiaris. Particulars: dog, MDCK-MDR1.
In data set [11] the test system is P-gp. Nature of the data set: Efflux ratio in MDCK cells expressing rat P-gp assessed as ratio of permeability across basolateral to apical side over apical to basolateral side. The format is ADME, cell-based, Canis lupus familiaris. Particulars: dog, MDCK-MDR1.
In data set [12] the test system is Rhesus monkey. Description: Increase in hepatic fat content in rhesus monkey at 5 mg/kg, po qd for 2 weeks by magnetic resonance spectroscopic imaging method relative to vehicle control. In kind it is ADME, organism-based, Macaca mulatta. The following applies: in vivo, 336 h.
Data set [13] deals with Cynomolgus monkey. Description: Increase in triglycerides level in cynomolgus monkey liver at >= 3 mg/kg, po qd administered for 2 weeks. In kind it is ADME, organism-based, Macaca fascicularis. Particulars: in vivo, 336 h.
In data set [14] the test system is Rhesus monkey. Nature of the data set: Increase in apoE level in CSF of rhesus monkey at 5 mg/kg, po administered for 2 weeks. The following applies: Macaca mulatta. In kind it is functional, organism-based. In outline:
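Rhesus monkeys were dosed orally once daily for 2 weeks after randomisation on baseline lipids, liver enzymes and liver fat. CSF was taken by lumbar puncture at baseline and at trough after the last dose, and apoE was measured against baseline.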

The subject of data set [15] is Rhesus monkey. Description: Increase in apoE level in plasma of rhesus monkey at 5 mg/kg, po administered for 2 weeks. The format is functional, organism-based. Particulars: Macaca mulatta.
The subject of data set [16] is Rhesus monkey. Description: Increase in amyloid beta40 in CSF of rhesus monkey at 5 mg/kg, po administered for 2 weeks. The following applies: Macaca mulatta. The format is functional, organism-based.
Data set [17] has as its system Mus musculus. Description: Toxicity in Tg2576 mouse assessed as increase in liver triglyceride level at 10 mg/kg, sc dosed for 3 weeks. The following applies: in vivo, 504 h. In kind it is organism-based. In outline:
(§4)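 12-month-old Tg2576 mice were dosed subcutaneously for three weeks. Brain was assayed for ABCA1 protein, soluble apoE and DEA-soluble Aβ, and plasma and liver were assayed for triglycerides. Groups were compared with vehicle by ANOVA.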

The subject of data set [18] is Rhesus monkey. Description: Increase in amyloid beta40 in CSF of rhesus monkey at 10 mg/kg, po administered for 2 weeks. The format is functional, Macaca mulatta.
For data set [19], the system named is Rhesus monkey. Description: Increase in amyloid beta42 in CSF of rhesus monkey at 10 mg/kg, po administered for 2 weeks. In kind it is functional, Macaca mulatta.
In data set [20] the test system is Mus musculus. Description: Toxicity in Tg2576 transgenic mouse assessed as increase in plasma triglyceride level at 10 mg/kg, sc dosed for 3 weeks. The format is organism-based. The following applies: in vivo, 504 h. In outline: as §4
The subject of data set [21] is Rhesus monkey. Nature of the data set: Increase in amyloid beta42 in CSF of rhesus monkey at 5 mg/kg, po administered for 2 weeks. In kind it is functional, organism-based. Particulars: Macaca mulatta.

As for `CN(C)C(=O)c1ccc(-c2cnc(N3CCN(C(=O)[C@](O)(c4ccccc4)C(F)(F)F)CC3)c(C#N)c2)cc1Cl`, the EC50 in data set [1] was 41 nM; in data set [3] it was 8 nM; in [4], 45 nM; in data set [8], 7 nM. For the same compound, the Emax in data set [2] is 67%; in data set [5], 66%; in [6] it was 62%; in data set [7], 64%. Further, the concentration in solution in data set [9] (solubility) was 3 µM (≈ 1.72 µg/mL).
In the case of `CC(C)[C@](O)(C(=O)N1CCC(C2CCN(c3ccc(C(=O)N(C)C)c(Cl)c3)CC2)CC1)C(F)(F)F`, the EC50 is 2000 nM in data set [4] and 840 nM in [8]. Moreover, the values for the Emax in data set [5] and in [7] were 31% and 117%, respectively.
Consider `CN(C)C(=O)c1ccc(N2CCC(C3CCN(C(=O)[C@](O)(c4ccccc4)C(F)(F)F)CC3)CC2)cc1Cl`, for which the figures for the efflux ratio in data set [10] and in data set [11] were 1.8 and 4.3, respectively. The 50% effective concentration (EC50) in [4] worked out at 500 nM; in data set [8], 550 nM. The Emax in data set [5] is 24%; in data set [7] it was 91%. Also, the solubility in data set [9] came to 197 µM (≈ 109 µg/mL).
Consider `CC(C)(O)CNC(=O)Nc1ccc(C(=O)N2CCN(Cc3ccc(C(O)(C(F)(F)F)C(F)(F)F)cc3)CC2)cc1F`, for which the “fold change (FC)” value in data set [12] is given as 4. Further, the Activity result in data set [13] is recorded as “Toxic”. Also, in data set [14], the result was inactive. In data set [15], the outcome was Active.
Consider `O=S(=O)(c1ccccc1)N(CC(F)(F)F)c1ccc(C(O)(C(F)(F)F)C(F)(F)F)cc1` [T091317], for which the result in data set [16] and in data set [21] was inactive. In addition, the Activity result in [17] is reported as “Toxic”; in data set [18] it was 25%; in data set [19], 25%; in data set [20], “Toxic”.
For the compound `CN(C)C(=O)c1ccc(-c2cnc(N3CCN(C(=O)OC(C)(C)C)CC3)c(C#N)c2)cc1Cl`, the concentration giving a half-maximal response (EC50) was determined as 1480 nM in [1], 940 nM in [3], 280 nM in [4] and 770 nM in [8]. The Emax in data set [2] stood at 106%; in data set [5] it was 40%; in [6], 50%; in data set [7], 103%.
